The source of these data is ChEMBL document CHEMBL4028851, “Discovery of Potent Small-Molecule Inhibitors of Ubiquitin-Conjugating Enzyme UbcH5c from α-Santonin Derivatives” (J Med Chem, 2017).

For orientation: AUC(0-inf) means total exposure, with the tail of the curve extrapolated. Low readings indicate less exposure, high ones more exposure. As usually defined, the half-life is how long it takes for the measured level to halve. What is called Tmax is the time at which the peak concentration occurs. For orientation: bioavailability means the share of a dose that reaches the circulation, judged against a reference dose that is usually intravenous.

Series [1] can be described thus: AUC (0 to infinity) in Sprague-Dawley rat at 1 mg/kg, iv by LC-MS/MS analysis. Type of series: ADME, organism-based. On the set-up: dose 1 mg/kg, time infinity, route intravenous. As to conditions: in vivo.
Series [2] in a line: Half life in Sprague-Dawley rat at 1 mg/kg, iv by LC-MS/MS analysis. Type of series: ADME, organism-based. The note with it: in vivo. Summed up:
(§1)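 Male Sprague-Dawley rats (about 200‒220 g; n = 6) were fasted overnight and given a single 1 mg/kg iv dose in DMSO:castor oil:saline (3:3:94). Blood was sampled from the orbital artery into heparin tubes. Plasma was analysed by LC/MS/MS (ESI, MRM), and parameters came from noncompartmental analysis. Values are mean ± SD.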

A short description of series [3]: Volume of distribution at steady state in Sprague-Dawley rat at 1 mg/kg, iv by LC-MS/MS analysis. Type of series: ADME, organism-based. As to conditions: in vivo, read-out: Vdss. Summed up: as §1
Series [4] addresses Ubiquitin-conjugating enzyme E2 L3 (Homo sapiens) (UniProt P68036). The series is described as follows: Inhibition of UbcH7 (unknown origin) at 2.5 to 10 uM preincubated for 15 mins followed by E1, Ub and ATP addition measured after 40 mins by Western blot analysis. (In general: A western blot detects proteins with antibodies after separation by electrophoresis.)
Series [5] concerns the target T1, Ubiquitin-conjugating enzyme E2 C (Homo sapiens) (UniProt O00762).
T1 sequence (whole entry): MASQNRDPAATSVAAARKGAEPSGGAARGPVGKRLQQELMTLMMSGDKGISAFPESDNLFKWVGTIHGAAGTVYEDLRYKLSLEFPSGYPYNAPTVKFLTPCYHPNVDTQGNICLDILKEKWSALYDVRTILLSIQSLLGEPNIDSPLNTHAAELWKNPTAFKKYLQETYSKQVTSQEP
The series is described as follows: Inhibition of UbcH10 (unknown origin) at 2.5 to 10 uM preincubated for 15 mins followed by E1, Ub and ATP addition measured after 40 mins by Western blot analysis.

In series [6] the target is T2, Ubiquitin-conjugating enzyme E2 K (Homo sapiens) (UniProt P61086).
T2 sequence (whole entry): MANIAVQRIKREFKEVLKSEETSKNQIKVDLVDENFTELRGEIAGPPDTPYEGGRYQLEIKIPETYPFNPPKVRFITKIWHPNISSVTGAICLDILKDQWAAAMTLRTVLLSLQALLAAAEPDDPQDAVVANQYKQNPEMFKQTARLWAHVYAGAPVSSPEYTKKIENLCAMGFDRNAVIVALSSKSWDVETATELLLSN
In words: Inhibition of E2-25K (unknown origin) at 2.5 to 10 uM preincubated for 15 mins followed by E1, Ub and ATP addition measured after 40 mins by Western blot analysis.

For series [7], the target named is Ubiquitin-conjugating enzyme E2 D3 (Mus musculus) (UniProt P61079). The series is described as follows: Inhibition of UbcH5c in mouse b.End3 cells assessed as decrease in TNF-alpha-mediated IkB-alpha phosphorylation preincubated for 2 hrs followed by TNF-alpha stimulation for 20 mins by Western blot analysis. Type of series: cell-based. A digest of the protocol: (§2)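 bEnd.3 cells (DMEM, 10% FBS) were pretreated with compound at 2.5, 5 or 10 µM for 2 h, then stimulated with 20 ng/mL TNF-α (15 min in the methods, 20 min in the legend). Lysates were run on 10% SDS-PAGE and immunoblotted for phospho-IκBα, IκBα, phospho-p65 and p65, with GAPDH as loading control.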

Series [8] shares this target. The series is described as follows: Inhibition of UbcH5c in mouse b.End3 cells assessed as decrease in TNF-alpha-mediated IkB-alpha degradation preincubated for 2 hrs followed by TNF-alpha stimulation for 20 mins by Western blot analysis. Type of series: cell-based. A digest of the protocol: as §2
The target in series [9] is Ubiquitin-conjugating enzyme E2 D1 (Homo sapiens) (UniProt P51668). The series is described as follows: Inhibition of UbcH5a (unknown origin) at 2.5 to 10 uM preincubated for 15 mins followed by E1, Ub and ATP addition measured after 40 mins by Western blot analysis.
Series [10] is described as follows: Tmax in Sprague-Dawley rat at 5 mg/kg, po via gavage by LC-MS/MS analysis. Type of series: ADME, organism-based. The note with it: in vivo. A digest of the protocol:
(§3)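 Male Sprague-Dawley rats (about 200‒220 g; n = 6) were fasted overnight and gavaged with 5 mg/kg as a suspension in 0.5% methylcellulose. Blood was taken from the orbital artery at 0.083–24 h into heparin tubes. Plasma was quantified by LC/MS/MS (ESI, MRM), with noncompartmental analysis. Bioavailability was referenced to a 1 mg/kg iv dose. Values are mean ± SD.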

Series [11] in a line: Half life in Sprague-Dawley rat at 5 mg/kg, po via gavage by LC-MS/MS analysis. Type of series: ADME, organism-based. As to conditions: in vivo. Summed up: as §3
The nature of series [12]: AUC (0 to infinity) in Sprague-Dawley rat at 5 mg/kg, po via gavage by LC-MS/MS analysis. More on the design: dose 5 mg/kg, time infinity, route oral. The note with it: in vivo. Type of series: ADME, organism-based. Summed up:
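Male Sprague-Dawley rats (about 200‒220 g), n = 6, fasted overnight; single oral gavage at 5 mg/kg as a suspension in 0.5% methylcellulose. Blood was drawn from the orbital artery into heparin tubes at 0.083–24 h. Plasma was analysed by LC/MS/MS (ESI, MRM). AUC(0-∞) came from noncompartmental analysis, reported as mean ± SD of six rats.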

A short description of series [13]: Oral bioavailability in Sprague-Dawley rat at 5 mg/kg via gavage by LC-MS/MS analysis. The note with it: in vivo. Type of series: ADME, organism-based. Summed up:
as §3

The nature of series [14]: Half life in rat plasma at 5 uM. Type of series: ADME, cell-free. Summed up: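 Compound (5 µM final, from a 25 mM DMSO stock) was incubated at 37 °C in rat plasma (0–90 min) or rat whole blood (0, 5, 10, 30, 60, 90 min). Reactions were quenched with ice-cold acetonitrile, centrifuged, and the supernatants analysed.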
In series [15] the test system is Rattus norvegicus. The series is described as follows: Antiarthritic activity in Wistar rat Freund's adjuvant-induced arthritis model assessed as reduction in arthritis index score at 5 to 20 mg/kg, po qd administered on day 10 to 20 postimmunization measured every 2 to 3 days during compound dosing. Type of series: functional, organism-based. Summed up: (§4)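 Adjuvant arthritis was induced by intradermal CFA (0.1 mL) into the base of the left hind paw (day 0), with a boost 10 days later. Rats were dosed orally once daily at 5 or 20 mg/kg from day 10 to day 20, with 10 rats per group. Vehicle controls received 0.3% sodium carboxymethylcellulose. Two blinded observers scored the animals every 2 or 3 days. Data are mean ± S.E.M.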

Series [16] has as its system Rattus norvegicus. In words: Antiarthritic activity in Wistar rat Freund's adjuvant-induced arthritis model assessed as reduction in hind paw swelling at 5 to 20 mg/kg, po qd administered on day 10 to 20 postimmunization measured every 2 to 3 days during compound dosing. Type of series: functional, organism-based. A digest of the protocol: as §4
The nature of series [17]: Binding affinity to IYHPNINSNGSICLDILR assessed as covalent adduct formation with Cys85 residues after 1 hr by LC/MS/MS analysis.
In series [18] the target is Ubiquitin-conjugating enzyme E2 D3 (Mus musculus) (UniProt P61079). In words: Inhibition of UbcH5c in mouse b.End3 cells assessed as decrease in TNF-alpha-mediated IkB-alpha phosphorylation at 10 uM preincubated for 2 hrs followed by TNF-alpha stimulation for 20 mins by Western blot analysis. In kind it is cell-based. A digest of the protocol:
as §2

A short description of series [19]: in vitro. As to conditions: human, HEK-293T cells.

Activity calls are given as the source filed them. The calls are words filed in the database; no cut-off is given here.

Chain of Ubiquitin-conjugating enzyme E2 D3 (Mus musculus) (P61079 whole entry, looked up): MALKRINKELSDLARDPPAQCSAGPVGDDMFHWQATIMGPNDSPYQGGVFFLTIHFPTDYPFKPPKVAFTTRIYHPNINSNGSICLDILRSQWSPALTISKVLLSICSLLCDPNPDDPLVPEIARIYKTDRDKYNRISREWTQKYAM
Chain of Ubiquitin-conjugating enzyme E2 L3 (Homo sapiens) (P68036 whole entry): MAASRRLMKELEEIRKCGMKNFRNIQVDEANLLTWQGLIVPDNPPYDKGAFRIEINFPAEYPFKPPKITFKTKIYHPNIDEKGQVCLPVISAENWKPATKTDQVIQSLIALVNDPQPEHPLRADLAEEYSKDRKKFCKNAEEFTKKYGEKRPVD
Chain of Ubiquitin-conjugating enzyme E2 D1 (Homo sapiens) (P51668 whole entry): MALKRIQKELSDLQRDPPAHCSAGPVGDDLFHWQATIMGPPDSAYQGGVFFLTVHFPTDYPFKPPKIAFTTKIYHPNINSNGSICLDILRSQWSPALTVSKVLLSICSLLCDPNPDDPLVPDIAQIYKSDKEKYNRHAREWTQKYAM

As to `C=C1C(=O)O[C@H]2c3c(C)c(OCc4ccccc4Br)cc(C)c3CC[C@@H]12`, the AUC(0-inf) in [1] was 408 ng·h/mL; in series [12], 314 ng·h/mL. Moreover, the values for the half-life in series [2] and in series [11] were 1.76 h and 2.86 h, respectively. Moreover, in series [3], the Vd worked out at 6.26 L/kg. The inhibition result in series [4], in [5], in [9] and in [18] was “Active” in each case. Moreover, the inhibition result in series [6] was “inactive”. Besides, the inhibition result in [7] and in [8] was “Dose-dependent effect” in each case. The Tmax in series [10] turned out to be 3.83 h. In series [13], this compound came in with a bioavailability of 16.8%. Also, the half-life at 5 µM in series [14] is 1.43 h. The result in series [15], in series [16] and in [17] was Active. In series [19], the cytotoxicity at 5 µM is less than 20%.
